Legend:
[1] = target: T1, Sphingosine 1-phosphate receptor 1 (Homo sapiens, UniProt P21453); experiment: Agonist activity at human S1P1 receptor expressed in human U2OS cells co-expressing eGFP assessed as receptor internalization after 1 hr relative to 1-(4-(6-benzylbenzofuran-2-yl)-3-fluorobenzyl)azetidine-3-carboxylic acid; assay type: functional, cell-based
[2] = target: T1, Sphingosine 1-phosphate receptor 1; experiment: Agonist activity at human S1P1 receptor expressed in human U2OS cells co-expressing eGFP assessed as receptor internalization after 1 hr; assay type: functional, cell-based
Outline: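 U2OS cells expressing an hS1P1-GFP fusion protein; the read-out was receptor internalization. EC50 is the molar concentration giving a half-maximal response.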

[3] = target: T2, Sphingosine 1-phosphate receptor 3 (Homo sapiens, UniProt Q99500); experiment: Agonist activity at human S1P3 receptor expressed in CHO cells coexpressing Gq/i5 G-protein assessed as Ca2+ mobilization after 60 to 90 mins by FLIPR assay; assay type: functional, cell-based
T2 sequence (Q99500 whole entry): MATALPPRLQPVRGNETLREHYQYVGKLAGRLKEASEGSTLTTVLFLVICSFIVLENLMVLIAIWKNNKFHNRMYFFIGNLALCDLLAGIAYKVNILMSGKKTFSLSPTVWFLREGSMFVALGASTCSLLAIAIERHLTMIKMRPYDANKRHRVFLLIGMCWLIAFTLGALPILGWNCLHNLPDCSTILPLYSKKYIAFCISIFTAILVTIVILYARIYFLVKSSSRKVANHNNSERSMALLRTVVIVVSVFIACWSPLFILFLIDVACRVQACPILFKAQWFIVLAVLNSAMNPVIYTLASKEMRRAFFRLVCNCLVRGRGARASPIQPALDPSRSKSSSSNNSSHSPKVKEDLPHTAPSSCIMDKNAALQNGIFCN
Outline: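 Ca2+ mobilization in CHO-K1 cells transfected with hS1P3/Gq/i5. EC50 is the molar concentration giving a half-maximal response.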

[4] = target: T2, Sphingosine 1-phosphate receptor 3; experiment: Agonist activity at human S1P3 receptor expressed in CHO cells coexpressing Gq/i5 G-protein assessed as Ca2+ mobilization at 25 uM after 60 to 90 mins by FLIPR assay; assay type: functional, cell-based
[5] = Solubility of the compound in simulated intestinal fluid at pH 6.8 after 2 to 3 days by HPLC analysis; assay type: physicochemical
[6] = Apparent permeability of the compound across pig LLC-PK1 cells; assay type: ADME, cell-based, Sus scrofa
Outline: (§1)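 Parental porcine proximal tubule LLC-PK1 cell line. Apparent permeability was measured, and the efflux ratio was derived from it.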

[7] = Efflux ratio of permeability in pig LLC-PK1 cells; assay type: ADME, cell-based, Sus scrofa; outline: as §1
[8] = Plasma protein binding in rat; assay type: ADME, cell-free; settings: read-out: PPB (converted)
[9] = Intrinsic clearance in rat liver microsomes at 1 uM after 30 mins; assay type: ADME, Microsome; settings: read-out: CLH
Rattus norvegicus [10] = experiment: Lymphopenic activity in Lewis rat assessed as reduction in peripheral blood lymphocyte counts at 1 mg/kg, po measured 24 hrs post dosing relative to control; assay type: functional; set-up: scale not given: the % may be the effect or the level left
Outline: (§2)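 Female Lewis rats (N = 5/group) received a single oral dose of 1 mg/kg in 20% captisol, 1% HPMC, 1% pluronic F68, pH 2.1 with MSA. Peripheral lymphocyte count is given as percent-of-control reduction versus vehicle at 24 h. Total plasma drug concentration was measured at 24 h. Statistics used ANOVA/Dunnett versus vehicle.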

Rattus norvegicus [11] = experiment: Lymphopenic activity in Lewis rat assessed as reduction in peripheral blood lymphocyte counts at 3 mg/kg, po measured 24 hrs post dosing relative to control; assay type: functional; set-up: scale not given: the % may be the effect or the level left
Outline: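 Female Lewis rats (N = 3/group) received a single oral dose in 20% captisol/1% HPMC/1% pluronic F68, pH 2, with MSA. Blood lymphocyte counts and plasma concentration were measured at 24 h, reported as mean ± SE. Comparison was versus vehicle by ANOVA/Dunnett, P < 0.05.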

[12] = Plasma concentration in Lewis rat at 1 mg/kg, po measured 24 hrs post dosing; assay type: ADME, organism-based; set-up: dose 1 mg/kg, route oral; settings: Lewis, plasma; outline: as §2
[13] = Clearance in C57BL/6 mouse at 1 mg/kg, iv and 3 mg/kg, po; assay type: ADME, organism-based; settings: in vivo
Outline: (§3)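 Female C57BL/6 mice. IV dosing used 40% hydroxypropyl β-cyclodextrin/60% water. Oral dosing used 1% HPMC/1% pluronic F68/20% HPBCD/78% water with MSA, pH 2.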

[14] = Volume of distribution at steady state in C57BL/6 mouse at 1 mg/kg, iv; assay type: ADME, organism-based; set-up: dose 1 mg/kg, route intravenous; settings: in vivo, read-out: Vdss; outline: as §3
[15] = Mean residence time in C57BL/6 mouse at 1 mg/kg, iv; assay type: ADME, organism-based; set-up: dose 1 mg/kg, route intravenous; settings: in vivo; outline: as §3
[16] = AUC (0 to infinity) in C57BL/6 mouse at 3 mg/kg, po; assay type: ADME, organism-based; set-up: time infinity, dose 3 mg/kg, route oral; settings: plasma; outline: as §3
[17] = Oral bioavailability in C57BL/6 mouse at 3 mg/kg; assay type: ADME, organism-based; settings: in vivo; outline: as §3
[18] = Clearance in Sprague-Dawley rat at 1 mg/kg, iv and 2 mg/kg, po; assay type: ADME, organism-based; settings: in vivo
Outline: (§4)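 Male Sprague-Dawley rats. IV doses were given in DMSO. Oral doses were given in 20% Captisol/1% Tween 80, pH 2, with MSA. Plasma was collected up to 48 h after dosing.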

[19] = Volume of distribution at steady state in Sprague-Dawley rat at 1 mg/kg, iv; assay type: ADME, organism-based; set-up: dose 1 mg/kg, route intravenous; settings: in vivo, read-out: Vdss; outline: as §4
[20] = Mean residence time in Sprague-Dawley rat at 1 mg/kg, iv; assay type: ADME, organism-based; set-up: dose 1 mg/kg, route intravenous; settings: in vivo; outline: as §4
[21] = AUC (0 to infinity) in Sprague-Dawley rat at 2 mg/kg, po; assay type: ADME, organism-based; set-up: time infinity, dose 2 mg/kg, route oral; settings: plasma; outline: as §4
[22] = Oral bioavailability in Sprague-Dawley rat at 2 mg/kg; assay type: ADME, organism-based; settings: in vivo; outline: as §4
[23] = AUC (0 to infinity) in Sprague-Dawley rat at 100 mg/kg, po; assay type: ADME, organism-based; set-up: time infinity, dose 100 mg/kg, route oral; settings: plasma; outline: as §4
[24] = Oral bioavailability in Sprague-Dawley rat at 100 mg/kg; assay type: ADME, organism-based; settings: in vivo; outline: as §4
[25] = Clearance in nonhuman primates at 4 mg/kg, iv and 10 mg/kg, po; assay type: ADME, organism-based; settings: in vivo
Outline: (§5)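 Pharmacokinetics in male nonhuman primates. IV vehicle was 40% hydroxypropyl β-cyclodextrin/60% water with MSA, pH 3. Oral vehicle was 1% HPMC/1% pluronic F68/20% HPBCD/78% water with MSA, pH 2.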

[26] = Volume of distribution at steady state in nonhuman primates at 4 mg/kg, iv; assay type: ADME, organism-based; set-up: dose 4 mg/kg, route intravenous; settings: in vivo, read-out: Vdss; outline: as §5
[27] = Mean residence time in nonhuman primates at 4 mg/kg, iv; assay type: ADME, organism-based; set-up: dose 4 mg/kg, route intravenous; settings: in vivo; outline: as §5
[28] = AUC (0 to infinity) in nonhuman primates at 10 mg/kg, po; assay type: ADME, organism-based; set-up: dose 10 mg/kg, route oral, time infinity; settings: plasma; outline: as §5
[29] = Oral bioavailability in nonhuman primates at 10 mg/kg; assay type: ADME, organism-based; settings: in vivo; outline: as §5
[30] = Half life in Sprague-Dawley rat at 100 mg/kg, po; assay type: ADME, organism-based; set-up: dose 100 mg/kg, route oral; settings: in vivo; outline: as §4
[31] = Half life in Sprague-Dawley rat at 1 to 2 mg/kg, iv and po; assay type: ADME, organism-based; set-up: dose 1-2 mg/kg, route oral; settings: in vivo; outline: as §4
[32] = target: T2, Sphingosine 1-phosphate receptor 3; experiment: Agonist activity at human S1P3 receptor expressed in CHO cells coexpressing Gq/i5 G-protein assessed as Ca2+ mobilization after 60 to 90 mins by FLIPR assay relative to 0.2 uM S1P
[33] = AUC (0 to 24 hrs) in rat at 3 mg/kg, po; assay type: ADME, organism-based; set-up: time < 24 hr, dose 3 mg/kg, route oral; settings: plasma
Rattus norvegicus [34] = experiment: AUC (0 to 24 hrs) in rat at 100 mg/kg, po; assay type: ADME, organism-based, Plasma; set-up: time < 24 hr, dose 100 mg/kg, route oral; settings: in vivo

T1 sequence (P21453 whole entry): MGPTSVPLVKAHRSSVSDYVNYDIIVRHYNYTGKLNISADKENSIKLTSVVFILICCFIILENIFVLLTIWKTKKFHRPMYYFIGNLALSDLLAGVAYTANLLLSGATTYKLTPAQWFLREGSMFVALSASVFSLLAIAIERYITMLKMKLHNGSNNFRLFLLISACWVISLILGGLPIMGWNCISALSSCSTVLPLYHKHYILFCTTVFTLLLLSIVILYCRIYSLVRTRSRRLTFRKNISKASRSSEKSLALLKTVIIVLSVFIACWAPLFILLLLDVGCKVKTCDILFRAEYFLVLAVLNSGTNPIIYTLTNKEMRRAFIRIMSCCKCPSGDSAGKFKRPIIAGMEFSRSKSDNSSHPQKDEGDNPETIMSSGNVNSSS

Cn1cc(C(=O)Nc2ccc(-c3ccccc3)c(C(F)(F)F)c2)c(=O)c2ccccc21
Efficacy [1]: 105%

Cn1cc(C(=O)Nc2ccc(-c3ccccc3)c(C(F)(F)F)c2)c(=O)c2ccc(NCCC(=O)O)cc21
EC50 [2]: 150 nM
Efficacy [1]: 81%
EC50 [3]: > 25000 nM
Activity [4]: < 10%

Cn1cc(C(=O)Nc2ccc(-c3ccccc3)c(C(F)(F)F)c2)c(=O)c2cnc(CO)cc21
EC50 [2]: 18 nM
Efficacy [1]: 106%
EC50 [3]: > 25000 nM
solubility [5]: > 200 µg/mL
Papp [6]: 2.5 ×10⁻⁶ cm/s
efflux ratio [7]: 1
fraction unbound [8]: 0.083
microsomal CLint at 1 µM [9]: < 14 µL/min/mg
Activity (Rattus norvegicus [10]): -60%
Activity (Rattus norvegicus [11]): 88%
concentration at 24 h [12]: 84 ng/mL
clearance [13]: 5.17 mL/min/kg
Vd [14]: 6 L/kg
MRT [15]: 20 h
AUC(0-inf) [16]: 16 µM·h
bioavailability [17]: 75%
clearance [18]: 5.17 mL/min/kg
Vd [19]: 5.8 L/kg
MRT [20]: 19 h
AUC(0-inf) [21]: 19 µM·h
bioavailability [22]: 132%
AUC(0-inf) [23]: 1630 µM·h
bioavailability [24]: > 93%
clearance [25]: 1.83 mL/min/kg
Vd [26]: 4.3 L/kg
MRT [27]: 40 h
AUC(0-inf) [28]: 141 µM·h
bioavailability [29]: 67%
half-life [30]: 2.38 days
half-life [31]: 780 min
Activity [4]: < 10%

Cn1cc(C(=O)Nc2ccc(-c3ccccc3)c(C(F)(F)F)c2)c(=O)c2cccc(CN)c21
EC50 [2]: 81 nM
Efficacy [1]: 118%
EC50 [3]: 5600 nM
Efficacy [32]: 48%

COc1ccncc1C(=O)NC(=O)Nc1ccc(-c2ccccc2)c(C(F)(F)F)c1
AUC(0-t) at 24 h [33]: 12 µM·h
AUC (Rattus norvegicus [34]): 73 µM·h

Cn1cc(C(=O)Nc2ccc(-c3ccccc3)c(C(F)(F)F)c2)c(=O)c2cnc(CCC(=O)O)cc21
EC50 [2]: 38 nM
Efficacy [1]: 88%
EC50 [3]: 1300 nM
Efficacy [32]: 49%

Cn1cc(C(=O)Nc2ccc(-c3ccccc3)c(C(F)(F)F)c2)c(=O)c2cccc(C(=O)O)c21
EC50 [2]: 2000 nM
Efficacy [1]: 103%
EC50 [3]: 1100 nM
Efficacy [32]: 11%

Cn1cc(C(=O)Nc2ccc(-c3ccccc3)c(C(F)(F)F)c2)c(=O)c2cc(CO)ccc21
EC50 [2]: 700 nM
Efficacy [1]: 46%
EC50 [3]: > 25000 nM
Activity [4]: < 10%

Cn1cc(C(=O)Nc2ccc(-c3ccccc3)c(C(F)(F)F)c2)c(=O)c2ccc(CC(=O)O)cc21
EC50 [2]: 180 nM
Efficacy [1]: 138%
EC50 [3]: 1600 nM
Efficacy [32]: 28%

Reference: ChEMBL document CHEMBL2034924, “Optimization of a Potent, Orally Active S1P1 Agonist Containing a Quinolinone Core” (ACS Med Chem Lett, 2012)
